The record followed here is PubChem BioAssay.

Assay [1] can be described thus: inhibitors of TNFa-induced NFkB p65 translocation, primary screen, imaging, HUVEC, MLSMR starter and 10KST1 sets (AID 438;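 active means inhibition above 20% together with a positive visual image hit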;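 further: compound added about 3h40 before a 20 min TNFalpha stimulation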;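 on inhibition: signal is the nuclear over cytoplasmic p65 intensity ratio per well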). As to conditions: HUVEC TNFa-induced p65 nuclear translocation; cell count: measured here: nuclei count (cytotoxicity indicator), at 2.08 µM; inhibition: at 2 µM, stronger effect = higher value, 0% TNFa-plus-vehicle, 100% no-TNFa wells.
Assay [2] can be described thus: inhibitors of mutant huntingtin aggregation, primary screen, imaging, exon1htt(103Q)mCFP cells, high-content imaging (AID 483;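 active means visual image review flags a hit and inhibition of aggregation exceeds 20%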;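 further: compound exposure lasted 3 days before fixation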;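 on nuclei count: percent of the per-plate median nuclei count of sample wells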). As to conditions: exon1htt(103Q)mCFP cell line, aggregate imaging, at 2 µM; inhibition of aggregation: stronger effect = higher value; nuclei count: measured here: cell count, toxicity.
The nature of assay [3]: inhibitors of E-selectin induction by TNFa, primary screen, imaging, HUVEC, immunofluorescence, MLSMR starter and 10KST1 sets (AID 487;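 active means visually confirmed hit in the image check and inhibition above 20%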;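 on inhibition: signal is fraction of cell area covered by stained E-selectin grains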;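 on nuclei count: 100% = median nuclei count of all wells on the same plate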). As to conditions: HUVEC TNFalpha-induced E-selectin immunofluorescence imaging, at 2 µM; inhibition: stronger effect = higher value; nuclei count: measured here: cell number, toxicity.
Assay [4] addresses Voltage-gated potassium channel subunit beta-2 (Rattus norvegicus) (UniProt P62483). The assay can be described thus: KvBeta enzyme negative modulators, primary screen, biochemical, NADPH fluorescence (AID 622;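 active means fluorescence slope higher than the sample average by over 3 SD, cut at about -0.22 in these data, passing the limit was not always enough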;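 further: slope of raw intensity against log time taken from 70 to 1610 s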). As to conditions: recombinant KvBeta, 4-cyanobenzaldehyde reduction, at 10 µM, stronger effect = higher value.
Assay [5] shares this target. In words: KvBeta positive modulators, primary screen, biochemical, NADPH fluorescence (AID 623;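 active means NADPH fluorescence slope more negative than the mean of all samples by about 3 SD, 99.7% confidence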;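 further: fluorescence intensity change per second fitted from 20 to 320 s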). As to conditions: Recombinant KvBeta, NADPH fluorescence decrease slope, 10 min; at 10 µM; stronger effect = lower value.
For assay [6], the target named is Alpha-2C adrenergic receptor (Homo sapiens) (UniProt P18825). The assay can be described thus: modulators of alpha2C/GIRK thallium flux, primary screen, cell-based, HEK293 alpha2C/GIRK1/2 (AID 624;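 active means fluorescence slope after compound addition differing from the mean of all screened samples at 99.7% confidence, in either direction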;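 further: slope of fluorescence ratio to pre-addition baseline per second over 15 to 24 s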). The settings on record: thallium flux BTC fluorescence, at 10 µM, actives lie on both sides.
Chain of Alpha-2C adrenergic receptor (Homo sapiens) (P18825 whole entry, looked up): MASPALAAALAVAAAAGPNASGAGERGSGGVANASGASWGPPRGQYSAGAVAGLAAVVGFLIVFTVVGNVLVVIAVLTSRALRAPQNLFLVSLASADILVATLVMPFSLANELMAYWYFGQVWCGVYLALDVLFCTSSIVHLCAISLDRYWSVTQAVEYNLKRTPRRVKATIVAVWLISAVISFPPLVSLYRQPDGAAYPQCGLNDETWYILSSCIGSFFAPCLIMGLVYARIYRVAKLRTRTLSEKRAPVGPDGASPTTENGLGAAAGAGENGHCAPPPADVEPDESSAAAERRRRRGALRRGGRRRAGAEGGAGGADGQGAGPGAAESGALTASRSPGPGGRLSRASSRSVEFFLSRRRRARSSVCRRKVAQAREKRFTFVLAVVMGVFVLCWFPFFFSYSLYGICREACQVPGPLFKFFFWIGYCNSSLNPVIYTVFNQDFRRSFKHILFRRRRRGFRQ
Assay [7] is described as follows: inhibitors of larval lipid processing in zebrafish, primary screen, whole organism, PED6 fluorescence, gall bladder and intestine (AID 686;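 active means a full or partial loss of lipid-probe fluorescence in the fish gall bladder, intestine or both, judged by eye; inactive means no fluorescence loss, or compound toxic to the fish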;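 further: larvae 5 to 7 days old with five fish per well; signal comes from phospholipase A2 cleavage of quenched PED6 carried via bile; overnight exposure to compound and PED6 before scoring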). The settings on record: Zebrafish larvae PED6 lipid processing, fluorescence scoring; screened at 20 µM (by protocol). In outline: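 Also added: quenched phospholipase substrate PED6, 100 nM final, ingested by larvae; System: zebrafish larvae, 5-7 d; Quantity: 5 larvae per well; Compound: 20 µM single dose; Schedule: overnight compound and PED6 incubation; Read-out: visual per-well fluorescence inhibition score; Measured by: By-eye fluorescence microscopy; Medium: E3.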

A short description of assay [8]: inhibitors of Sendai virus-induced IRF3 signaling, primary screen, TLR/RLR signaling modifier project, cell-based, Sendai virus stimulus, luciferase, 10K MLSCN set (AID 602276).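 Further: firefly luciferase from ISG56 promoter only with Renilla not read in this screen; 0% = Sendai virus plus DMSO and 100% = medium plus DMSO without virus.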 The settings on record: HEK293 RL24 IRF3 luciferase reporter, at 10 µM, stronger effect = higher value. Background: Reporter assays use an easily measured gene product as a stand-in for the process of interest.

Assay [9] is described as follows: inhibitors of poly I:C-induced TLR3 signaling, primary screen, cell-based, poly I:C stimulus, luciferase, 10K MLSCN set (AID 602277;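 active means inhibition of the reporter signal at or above 50%; inactive means inhibition below 50%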). As to conditions: HEK293-TLR3 RL24 IRF3 luciferase reporter, at 10 µM, stronger effect = higher value.

Activity calls are given as the source filed them.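 How the source made its calls, unless noted: active means inhibition at or above 50% at 10 µM; inactive means inhibition below 50%.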

Chain of Voltage-gated potassium channel subunit beta-2 (Rattus norvegicus) (P62483 whole entry, looked up): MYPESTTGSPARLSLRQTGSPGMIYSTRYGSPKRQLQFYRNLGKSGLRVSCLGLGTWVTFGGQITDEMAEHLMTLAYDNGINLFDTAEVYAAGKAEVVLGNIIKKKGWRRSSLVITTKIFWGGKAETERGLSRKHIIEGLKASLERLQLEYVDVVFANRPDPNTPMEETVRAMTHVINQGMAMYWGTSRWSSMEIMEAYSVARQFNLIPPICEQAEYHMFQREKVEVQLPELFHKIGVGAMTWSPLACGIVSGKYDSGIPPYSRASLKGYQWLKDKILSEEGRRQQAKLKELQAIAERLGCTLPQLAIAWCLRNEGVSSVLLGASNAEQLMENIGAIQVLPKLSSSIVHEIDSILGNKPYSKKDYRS

By inhibition is commonly meant the relative decrease from the control value, in per cent. `c1ccc(-c2cc(CSc3nc4ccccc4[nH]3)on2)cc1`: the cell count in [1] was determined as 416. Besides, the inhibition is 5.3% (inactive) in assay [1], -68.7% (inactive) in assay [3], -0.361% (inactive) in assay [8] and -25% (inactive) in assay [9]. In assay [2], the inhibition of aggregation was -43% (inactive). Besides, the nuclei count in assay [2] is 99.4%; in [3], 116%. In addition, the fluorescence slope in assay [4] was -0.376 (inactive). Besides, the NADPH fluorescence slope in assay [5] is -8.1e-05 (inactive). Besides, the slope in [6] was 0.00533 (inactive). Further, in assay [7], the result was inactive.

`C=CCn1c(SCC(=O)Nc2ccc3c(c2)OCO3)nc2ccccc2c1=O`: the cell count in assay [1] amounted to 388. For the same compound, the inhibition is -0.4% (inactive) in assay [1], 37.8% (inactive) in assay [3], 15.8% (inactive) in assay [8] and 14.8% (inactive) in [9]. In addition, the inhibition of aggregation in [2] is 1.9% (inactive). Further, the nuclei count in assay [2] was 96.8%; in assay [3], 90.6%. Also, the fluorescence slope in [4] was -0.429 (inactive). Besides, the NADPH fluorescence slope in [5] is -3.8e-05 (inactive). Also, the slope in assay [6] was 0.00549 (inactive). The compound was called inactive in assay [7].

Consider `CCOC(=O)N1CCN(C(=O)CN(Cc2ccccc2)S(=O)(=O)c2ccc(OC)c(C)c2)CC1`, for which the cell count in assay [1] amounted to 320. Moreover, the inhibition in [1] was -2.3% (inactive); in assay [3], -6.6% (inactive); in assay [8] it was -4.93% (inactive); in assay [9], 1.48% (inactive). The inhibition of aggregation in [2] was 1.8% (inactive). For the same compound, the nuclei count turned out to be 106% in [2] and 70.5% in [3]. For the same compound, the fluorescence slope in assay [4] is -0.38 (inactive). Further, the NADPH fluorescence slope in [5] was 1e-05 (inactive). Moreover, the slope in assay [6] was 0.00442 (inactive). Further, the outcome in assay [7] was inactive.

Consider `CCN(CC)c1ccc(C(=O)n2cnc3ccccc32)cc1`, for which the cell count in [1] is 461. The inhibition in assay [1] is 12.1% (inactive); in assay [3], -306% (inactive); in assay [8], 25.3% (inactive); in assay [9], -37.1% (inactive). Besides, in assay [2], the inhibition of aggregation was 7.1% (inactive). Moreover, the nuclei count in assay [2] came out at 95.4%; in assay [3], 128%. Moreover, the fluorescence slope in [4] was -0.284 (inactive). Besides, in assay [5], the NADPH fluorescence slope was -3.9e-05 (inactive). Also, the slope in assay [6] was 0.00386 (inactive). Also, the compound was classed as inactive in assay [7].

Turning to `C=CCN(CC=C)C(=O)Nc1cc(Cl)ccc1OC`, the cell count in assay [1] came to 373. For the same compound, the inhibition in [1] is 0.5% (inactive); in [3] it was -87.7% (inactive); in assay [8], 4.56% (inactive); in [9], -3.97% (inactive). Also, the inhibition of aggregation in [2] was -7.2% (inactive). For the same compound, the figures for the nuclei count in [2] and in assay [3] were 103% and 111%, respectively. The fluorescence slope in [4] was -0.402 (inactive). The NADPH fluorescence slope in assay [5] was -3.2e-05 (inactive). For the same compound, the slope in assay [6] is 0.0044 (inactive). For the same compound, the result in assay [7] was inactive.

On to `O=C(Nc1ccccc1Cl)c1c(F)c(F)c(F)c(F)c1F`, for which, in [1], the cell count is 407. In addition, the inhibition in [1] was 5.5% (inactive); in assay [3], -166% (inactive); in assay [8], -7.6% (inactive); in assay [9], -12.7% (inactive). In addition, the inhibition of aggregation in assay [2] was 2.9% (inactive). Besides, the nuclei count in [2] was 103%; in assay [3] it was 116%. The fluorescence slope in assay [4] was -0.479 (inactive). In [5], the NADPH fluorescence slope is -3e-05 (inactive). Further, the slope in [6] was 0.00592 (inactive). The compound was classed as inactive in [7].

For `CCOc1ccc(NC(=O)COC(=O)Cn2cnnn2)cc1OCC`, the cell count in assay [1] came to 373. For the same compound, the inhibition in assay [1] was -19.6% (inactive); in [3], 33.9% (inactive); in assay [8] it was 10.8% (inactive); in assay [9], 9.82% (inactive). Besides, the inhibition of aggregation in [2] is 11.4% (inactive). For the same compound, the nuclei count in [2] was 57.8%; in assay [3], 72.6%. Further, the fluorescence slope in assay [4] is -0.468 (inactive). Also, the NADPH fluorescence slope in assay [5] was -2.6e-05 (inactive). The slope in [6] is 0.00481 (inactive). Also, the result in [7] was inactive.

`Cc1onc(-c2ccccc2)c1C(=O)NCc1cccnc1`: the cell count in assay [1] was 272. Besides, the inhibition was -15.4% (inactive) in [1], -22.8% (inactive) in assay [3], 6.6% (inactive) in assay [8] and 8.85% (inactive) in assay [9]. Also, in assay [2], the inhibition of aggregation was -24.1% (inactive). Further, the nuclei count in assay [2] was 120%; in [3] it was 112%. For the same compound, the fluorescence slope in [4] was -0.385 (inactive). In addition, in [5], the NADPH fluorescence slope is -6.1e-05 (inactive). Also, the slope in assay [6] is 0.00521 (inactive). Also, in [7], the call was inactive.

For the compound `O=C1C2CCCN2C(c2ccccc2)N1c1ccc(Cl)cc1` (stereo not drawn), the cell count in assay [1] came to 374. Moreover, the inhibition in assay [1] is 5.5% (inactive); in assay [3], -25.3% (inactive); in [8] it was 31.4% (inactive); in [9] it was -130% (inactive). Moreover, the inhibition of aggregation in assay [2] was -14.7% (inactive). Also, the figures for the nuclei count in assay [2] and in [3] were 99.5% and 114%, respectively. The fluorescence slope in [4] is -0.424 (inactive). In assay [5], the NADPH fluorescence slope was -6.3e-05 (inactive). The slope in [6] is 0.00548 (inactive). Further, in assay [7], the compound was classed as inactive.

Consider `O=C1c2ccccc2C(=O)N1c1cccc(-c2nc3ccccc3o2)c1`, for which the cell count in assay [1] stood at 464. In addition, the inhibition was 7.6% (inactive) in assay [1], -175% (inactive) in assay [3], 2.66% (inactive) in assay [8] and 4.23% (inactive) in assay [9]. For the same compound, the inhibition of aggregation in [2] was 4% (inactive). Further, the values for the nuclei count in assay [2] and in assay [3] were 104% and 130%, respectively. Also, the fluorescence slope in [4] is -0.384 (inactive). In addition, the NADPH fluorescence slope in [5] was -5.2e-05 (inactive). The slope in assay [6] is 0.00482 (inactive). In addition, in assay [7], the result was inactive.

Turning to `Cc1cccc(OCC(=O)Nc2cc(C)ccc2O)c1`, in assay [1], the cell count was found to be 311. Further, the inhibition in assay [1] was 0.5% (inactive); in assay [3] it was -15.1% (inactive); in [8] it was 10.8% (inactive); in assay [9], 15.6% (inactive). Besides, in [2], the inhibition of aggregation is -9.5% (inactive). Moreover, the nuclei count in [2] is 95.3%; in assay [3], 87.8%. In [4], the fluorescence slope is -0.446 (inactive). In assay [5], the NADPH fluorescence slope was -2.2e-05 (inactive). Besides, in [6], the slope is 0.00484 (inactive). Besides, the compound was called inactive in assay [7].

Regarding `COc1cc(CC(=O)Oc2ccc3c(c2)OCO3)cc(OC)c1OC`, the cell count in [1] is 469. Further, the inhibition was 1.1% (inactive) in assay [1], -79.4% (inactive) in assay [3], 2.88% (inactive) in [8] and 99% (active) in assay [9]. Further, the inhibition of aggregation in assay [2] is -5.8% (inactive). The nuclei count in [2] was 112%; in assay [3], 101%. Moreover, the fluorescence slope in [4] was -0.392 (inactive). In addition, the NADPH fluorescence slope in assay [5] was -5.2e-05 (inactive). Further, the slope in assay [6] is 0.00391 (inactive). In addition, the result in assay [7] was inactive.

On to `COc1ccc(C(C)NC(=O)c2ccoc2C)cc1OC` (stereo not drawn), for which the cell count in [1] was 307. In addition, the inhibition was -8.9% (inactive) in assay [1], 51.2% (inactive) in assay [3], 14.4% (inactive) in assay [8] and 19.8% (inactive) in assay [9]. Further, in [2], the inhibition of aggregation was -2.3% (inactive). Also, the nuclei count worked out at 105% in [2] and 54.3% in assay [3]. Also, the fluorescence slope in assay [4] is -0.383 (inactive). In addition, the NADPH fluorescence slope in assay [5] was -2.1e-05 (inactive). Moreover, the slope in assay [6] was 0.00668 (inactive). In addition, the compound was classed as inactive in [7].

On to `CCCc1cc(N2CCCC2)n2nc(C)c(-c3ccccc3)c2n1`, for which the cell count in assay [1] was found to be 531. Also, the inhibition in assay [1] is -11% (inactive); in assay [3] it was -22.9% (inactive); in assay [8] it was 14% (inactive); in assay [9], -0.253% (inactive). For the same compound, the inhibition of aggregation in assay [2] is -13.4% (inactive). Moreover, the nuclei count in assay [2] amounted to 112%; in assay [3] it was 122%. In assay [4], the fluorescence slope is -0.118 (inactive). For the same compound, the NADPH fluorescence slope in assay [5] was 9.3e-07 (inactive). Besides, in assay [6], the slope is 0.00457 (inactive). For the same compound, in assay [7], the outcome was inactive.
